Activity calls are given as the source filed them. The calls are words filed in the database; no cut-off is given here.
Tests used:
A549 [1] = experiment: Anticancer activity against human A549 cells after 48 hrs by MTT assay; assay type: functional, cell-based; conditions: A549, 48 h
Method in brief: (§1)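 MTT assay: 1×10⁴ cells/well seeded in DMEM with 10% FBS, 24 h at 37°C in CO₂ before dosing. Compounds diluted in medium, vehicle control included, 48 h exposure. MTT (5 mg/mL stock) added for 4 h, formazan dissolved in DMSO, absorbance read at 540 nm. IC50 averaged from three individual experiments.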

HT-29 = experiment: Anticancer activity against human HT-29 cells after 48 hrs by MTT assay; assay type: functional, cell-based; conditions: HT-29, 48 h; method in brief: as §1
ACHN = experiment: Anticancer activity against human ACHN cells after 48 hrs by MTT assay; assay type: functional, cell-based; method in brief: as §1
DU-145 = experiment: Anticancer activity against human DU145 cells after 48 hrs by MTT assay; assay type: functional, cell-based; conditions: DU-145, 48 h; method in brief: as §1
HeLa = experiment: Anticancer activity against human HeLa cells after 48 hrs by MTT assay; assay type: functional, cell-based; method in brief: as §1
A549 [2] = experiment: Cell cycle arrest in human A549 cells assessed as accumulation at sub-G1 phase at 0.5 uM after 48 hrs by propidium iodide staining-based flow cytometric analysis (reference value: 6.47%); assay type: functional
A549 [3] = experiment: Cell cycle arrest in human A549 cells assessed as accumulation at sub-G1 phase at 1 uM after 48 hrs by propidium iodide staining-based flow cytometric analysis (reference value: 6.47%); assay type: functional
A549 [4] = experiment: Cell cycle arrest in human A549 cells assessed as accumulation at G0/G1 phase at 0.5 uM after 48 hrs by propidium iodide staining-based flow cytometric analysis (reference value: 78.23%); assay type: functional
A549 [5] = experiment: Cell cycle arrest in human A549 cells assessed as accumulation at G0/G1 phase at 1 uM after 48 hrs by propidium iodide staining-based flow cytometric analysis (reference value: 78.23%); assay type: functional
A549 [6] = experiment: Cell cycle arrest in human A549 cells assessed as accumulation at S phase at 0.5 uM after 48 hrs by propidium iodide staining-based flow cytometric analysis (reference value: 3.57%); assay type: functional
A549 [7] = experiment: Cell cycle arrest in human A549 cells assessed as accumulation at S phase at 1 uM after 48 hrs by propidium iodide staining-based flow cytometric analysis (reference value: 3.57%); assay type: functional
A549 [8] = experiment: Cell cycle arrest in human A549 cells assessed as accumulation at G2/M phase at 0.5 uM after 48 hrs by propidium iodide staining-based flow cytometric analysis (reference value: 11.73%); assay type: functional
A549 [9] = experiment: Cell cycle arrest in human A549 cells assessed as accumulation at G2/M phase at 1 uM after 48 hrs by propidium iodide staining-based flow cytometric analysis (reference value: 11.73%); assay type: functional
Tubulin (Homo sapiens) [10] = target: T1, Tubulin (Homo sapiens) (UniProt P68371+Q9H4B7+P0DPH7+P68366+Q13509+Q71U36+P04350+Q3ZCM7+P07437+P68363+Q9BQE3+Q6PEY2+Q13885+Q9BVA1+Q9BUF5); experiment: Inhibition of tubulin (unknown origin) polymerization at 3 uM measured for 1 hr by fluorescence assay relative to control; assay type: protein-complex assay
Method in brief: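 Tubulin polymerization kit, fluorescence-reporter based. Reaction in PEM buffer with GTP, with or without compound at 3 µM final. Reporter incorporation followed as fluorescence increase (excitation 360 nm, emission 420 nm) for 1 h at 37°C. Mean of two experiments, each in triplicate.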

Tubulin = experiment: Inhibition of tubulin (unknown origin) polymerization measured for 1 hr by fluorescence assay; assay type: protein-complex assay, Homo sapiens
Tubulin (Homo sapiens) [11] = target: T1, Tubulin (Homo sapiens); experiment: Inhibition of alpha-tubulin polymerization in human A549 cells at 1 uM after 48 hrs by immunohistochemical analysis; assay type: cell-based
Method in brief: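 A549 cells on coverslips treated 48 h at 1 µM. Fixed in 4% paraformaldehyde for 20 min, permeabilised with 0.2% Triton X-100 for 5 min, then methanol overnight. Blocked in 1% BSA, anti-α-tubulin (1:1000) 2 h at room temperature, FITC anti-mouse secondary 1 h. Microtubule network integrity examined by fluorescence microscopy.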

A549 [12] = experiment: Induction of apoptosis in human A549 cells assessed as nuclear condensation at 1 uM after 48 hrs by Hoechst staining-based fluorescence microscopic analysis; assay type: functional, cell-based
Method in brief: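 10,000 A549 cells on coverslips, 24 h, then fresh medium with compound at 1 µM for 48 h. Vehicle control 0.001% DMSO. Hoechst 33258 added with 4% paraformaldehyde for 30 min at 37°C. Random fields imaged by fluorescence microscopy and scored qualitatively for chromatin condensation and nuclear fragmentation.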

A549 [13] = experiment: Induction of apoptosis in human A549 cells assessed as caspase-3 activation at 1 to 2 uM after 48 hrs by ELISA relative to control; assay type: functional
Method in brief: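 Colorimetric caspase-3 kit used. A549 cells treated 48 h at 1 and 2 µM, pelleted, washed in PBS, lysed 15 min, spun 15 min. Supernatant assayed by ELISA-based readout, fold change versus untreated control. Mean of two experiments, each in triplicate.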

A549 [14] = experiment: Induction of apoptosis in human A549 cells assessed as DNA fragmentation at 1 uM after 48 hrs by agarose gel electrophoresis; assay type: functional, cell-based
Method in brief: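 After 24 h settling, 1×10⁶ A549 cells/well treated 48 h at 1 µM. Pellet washed in PBS and lysed. Supernatant given SDS and RNase A for 2 h at 56°C, then proteinase K for 2 h at 37°C. DNA precipitated with ammonium acetate and cold ethanol at -80°C, washed in 80% ethanol, dissolved in TE. Laddering on 2% agarose gel.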

Structure (SMILES) | IC50 (A549 [1]) [µM] | IC50 (HT-29) [µM] | IC50 (ACHN) [µM] | IC50 (DU-145) [µM] | IC50 (HeLa) [µM] | Activity (A549 [2]) [%] | Activity (A549 [3]) [%] | Activity (A549 [4]) [%] | Activity (A549 [5]) [%] | Activity (A549 [6]) [%] | Activity (A549 [7]) [%] | Activity (A549 [8]) [%] | Activity (A549 [9]) [%] | inhibition (Tubulin (Homo sapiens) [10]) [%] | IC50 (Tubulin) [µM] | inhibition (Tubulin (Homo sapiens) [11]) | Activity (A549 [12]) | fold change (FC) (A549 [13]) | Activity (A549 [14])
O=C1OCC2=C1C(c1ccc(-c3ccc(-c4cc(F)c(F)c(F)c4)cc3)cc1)c1c(-c3ccccc3)n[nH]c1N2 (stereo unspecified) | 4.36 | 6.45 | 7.52 | 6.5 | 7.07 |  |  |  |  |  |  |  |  |  |  |  |  |  | 
O=C1OCC2=C1C(c1ccc(-c3ccc(-c4ccc(C(F)(F)F)cc4)cc3)cc1)c1c(-c3ccccc3)n[nH]c1N2 (stereo unspecified) | 5.75 | 8.51 | 5.24 | 6.45 | 6.16 |  |  |  |  |  |  |  |  |  |  |  |  |  | 
O=C1OCC2=C1C(c1ccc(-c3ccc(-c4ccc(C(F)(F)F)cc4)cc3)cc1)c1cc3[nH]ccc3cc1N2 (stereo unspecified) | 10 | 7.41 | 7.58 | 12.6 | 16.6 |  |  |  |  |  |  |  |  |  |  |  |  |  | 
COc1cc([C@@H]2c3cc4c(cc3[C@@H](O[C@@H]3O[C@@H]5CO[C@@H](C)O[C@H]5[C@H](O)[C@H]3O)[C@H]3COC(=O)[C@H]23)OCO4)cc(OC)c1O [ETOPOSIDE] | 2.45 | 1.47 | 2.04 | 3.17 | 2.75 | 4.93 | 4.01 | 70.74 | 46.09 | 4.24 | 3.76 | 20.09 | 46.14 |  |  |  |  |  | 
O=C1OCC2=C1C(c1ccc(-c3ccc(-c4cc(F)cc(F)c4)cc3)cc1)c1c(-c3ccccc3)n[nH]c1N2 (stereo unspecified) | 6.72 | 5.83 | 14.1 | 10 | 8.12 |  |  |  |  |  |  |  |  |  |  |  |  |  | 
O=C1OCC2=C1C(c1ccc(-c3ccc(-c4ccc(F)cc4)cc3)cc1)c1c(ccc3cn[nH]c13)N2 (stereo unspecified) | 0.95 | 1.69 | 1.47 | 1.44 | 1.94 |  |  |  |  |  |  |  |  |  |  |  |  |  | 
O=C1OCC2=C1C(c1ccc(-c3ccc(-c4cc(F)cc(F)c4)cc3)cc1)c1c(ccc3cn[nH]c13)N2 (stereo unspecified) | 0.91 | 1.02 | 0.95 | 1.28 | 1.23 | 1.27 | 1.22 | 69.78 | 41.23 | 4.39 | 5.21 | 24.56 | 52.34 | 51.3 | 2.74 | Active | Active | 3 | Active
O=C1OCC2=C1C(c1ccc(-c3ccc(-c4cc(F)c(F)c(F)c4)cc3)cc1)c1cc3[nH]ccc3cc1N2 (stereo unspecified) | 5.49 | 6.6 | 6.45 | 13.2 | 10.5 |  |  |  |  |  |  |  |  |  |  |  |  |  | 
O=C1OCC2=C1C(c1ccc(-c3ccc(-c4cc(F)cc(Cl)c4)cc3)cc1)c1cc3[nH]ccc3cc1N2 (stereo unspecified) | 2.55 | 8.7 | 2.95 | 4.78 | 3.16 |  |  |  |  |  |  |  |  |  |  |  |  |  | 
O=C1OCC2=C1C(c1ccc(-c3ccc(-c4ccc(OC(F)(F)F)cc4)cc3)cc1)c1c(-c3ccccc3)n[nH]c1N2 (stereo unspecified) | 0.98 | 1.77 | 4.07 | 1.12 | 2.23 |  |  |  |  |  |  |  |  |  |  |  |  |  | 
O=C1OCC2=C1C(c1ccc(-c3ccc(-c4ccc(OC(F)(F)F)cc4)cc3)cc1)c1c(ccc3cn[nH]c13)N2 (stereo unspecified) | 0.87 | 1 | 0.95 | 0.98 | 1.24 | 1.08 | 1.01 | 64.52 | 38.41 | 2.39 | 2.35 | 32.01 | 58.23 | 60.1 | 2.95 | Active | Active | 3 | Active
O=C1OCC2=C1C(c1ccc(-c3ccc(-c4cc(F)cc(F)c4)cc3)cc1)c1cc3[nH]ccc3cc1N2 (stereo unspecified) | 5.49 | 6.45 | 5.75 | 8.7 | 8.51 |  |  |  |  |  |  |  |  |  |  |  |  |  | 
O=C1OCC2=C1C(c1ccc(-c3ccc(-c4ccc(F)cc4)cc3)cc1)c1cc3[nH]ccc3cc1N2 (stereo unspecified) | 4.36 | 8.91 | 5.75 | 7.24 | 9.54 |  |  |  |  |  |  |  |  |  |  |  |  |  | 
COc1cc([C@@H]2c3cc4c(cc3[C@H](O)[C@H]3COC(=O)[C@H]23)OCO4)cc(OC)c1OC [PODOFILOX] | 3.09 | 2.29 | 1.93 | 3.21 |  |  |  |  |  |  |  |  |  | 52 |  |  |  |  | 
O=C1OCC2=C1C(c1ccc(-c3ccc(-c4ccc(F)cc4)cc3)cc1)c1c(-c3ccccc3)n[nH]c1N2 (stereo unspecified) | 1.47 | 3.31 | 2.18 | 4.16 | 3.8 |  |  |  |  |  |  |  |  |  |  |  |  |  | 
O=C1OCC2=C1C(c1ccc(-c3ccc(-c4cc(F)cc(Cl)c4)cc3)cc1)c1c(-c3ccccc3)n[nH]c1N2 (stereo unspecified) | 2.88 | 6.3 | 3.16 | 5.75 | 6.02 |  |  |  |  |  |  |  |  |  |  |  |  |  | 
O=C1OCC2=C1C(c1ccc(-c3ccc(-c4cc(F)c(F)c(F)c4)cc3)cc1)c1c(ccc3cn[nH]c13)N2 (stereo unspecified) | 3.98 | 8.91 | 7.41 | 6.91 | 5.49 |  |  |  |  |  |  |  |  |  |  |  |  |  | 
O=C1OCC2=C1C(c1ccc(-c3ccc(-c4ccc(OC(F)(F)F)cc4)cc3)cc1)c1cc3[nH]ccc3cc1N2 (stereo unspecified) | 5.12 | 9.33 | 5.37 | 6.02 | 7.41 |  |  |  |  |  |  |  |  |  |  |  |  |  | 
O=C1OCC2=C1C(c1ccc(-c3ccc(-c4cc(F)cc(Cl)c4)cc3)cc1)c1c(ccc3cn[nH]c13)N2 (stereo unspecified) | 7.41 | 9.42 | 9.33 | 12.6 | 7.53 |  |  |  |  |  |  |  |  |  |  |  |  |  | 
O=C1OCC2=C1C(c1ccc(-c3ccc(-c4ccc(C(F)(F)F)cc4)cc3)cc1)c1c(ccc3cn[nH]c13)N2 (stereo unspecified) | 1.16 | 2.39 | 2.75 | 4.89 | 7.09 |  |  |  |  |  |  |  |  |  |  |  |  |  | 

— ChEMBL document CHEMBL3259608, “Synthesis of a terphenyl substituted 4-aza-2,3-didehydropodophyllotoxin analogues as inhibitors of tubulin polymerization and apoptosis inducers” (Bioorg Med Chem, 2014)
